Measurements as given in PMC8717589 (ACS Omega, 2021).
Where two headings read alike, the source gives them in different places.

Columns and labels:
[1] = test system: L. infantum MHOM/TN/80/IPT1 promastigotes; assay: L. infantum promastigotes viability assay; assay type: cell-based, Leishmania infantum; conditions: 72 h; for inhibition at 20 µM: read-out: Percentage of inhibition at 20 μM, L. infantum MHOM/TN/80/IPT1
Summary of the method: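 Late log/stationary promastigotes were seeded in RPMI-PY at 2.5 × 10^6/mL. They were treated 72 h at 26 °C with 1:2 or 2:3 dilutions from 20 to 0.31 μM, with DMSO vehicle control, in duplicate. MTS/PMS was added at 26 °C until formazan formed, then A492 was read. Growth inhibition is relative to DMSO. IC50 from a normalized-response nonlinear fit with unconstrained Hill slope. Mean and 95% CI, ≥3 independent experiments.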

Cytotoxicity assay [2] = assay type: cell-based, human; conditions: human, PMA-differentiated THP-1 cells (macrophage-like)
Summary of the method: (§1)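 THP-1 (RPMI-1640, 10% FBS; 5 × 10^6 cells/mL) were PMA-differentiated (20 ng/mL, 48 h). DH82 (EMEM, 15% FBS; 2 × 10^5/well) were attached overnight. Both were exposed 72 h at 37 °C to 2, 10, 20, 80 and 200 μM, with DMSO control, in duplicate. Read-out was MTS/PMS A492, with % inhibition at 200 μM.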

Cytotoxicity assay [3] = assay type: cell-based, canine; conditions: dog, DH82 cells
Summary of the method: as §1

THP-1 cells = assay: Cytotoxicity assay; assay type: cell-based, human; conditions: for THP-1 selectivity index (CC50/IC50): IC50 on L. infantum MHOM/TN/80/IPT1, CC50 72 h
Summary of the method: as §1

DH82 cells = assay: Cytotoxicity assay; assay type: cell-based, canine; conditions: IC50 on L. infantum MHOM/TN/80/IPT1; CC50 72 h
Summary of the method: as §1

[4] = Leishmania infantum, read-out: L. infantum MHOM/TN/80/IPT1 IC50 (95% CI), promastigotes, 72 h, MTS

CCOC(=O)c1c(C(=O)OC)cn(CC(c2cn(C)c3cc(Br)ccc23)c2cn(C)c3cc(Br)ccc23)c1C [1d]
IC50 [1, 4]: > 20 µM
inhibition at 20 µM ([1]; Leishmania infantum): 11%

N=C(N)c1ccc(OCCCCCOc2ccc(C(=N)N)cc2)cc1 [Pent, pentamidine, reference compound]
IC50 [1, 4]: 2.6 µM
CC50 at 72 h (Cytotoxicity assay [2]): 103 µM
CC50 at 72 h (Cytotoxicity assay [3]): 10.6 µM

C[C@@H]1[C@H](O)[C@@H](C)/C=C/C=C/C=C/C=C/C=C/C=C/C=C/[C@H](O[C@@H]2O[C@H](C)[C@@H](O)[C@H](N)[C@@H]2O)C[C@@H]2O[C@](O)(C[C@@H](O)C[C@@H](O)[C@H](O)CC[C@@H](O)C[C@@H](O)CC(=O)O[C@H]1C)C[C@H](O)[C@H]2C(=O)O [Amph B, amphotericin B, reference compound]
IC50 [1, 4]: 0.064 µM
CC50 at 72 h (Cytotoxicity assay [2]): 2.8 µM
THP-1 selectivity index (CC50/IC50) (THP-1 cells): 45.8
CC50 at 72 h (Cytotoxicity assay [3]): > 200 µM
DH82 selectivity index (CC50/IC50) (DH82 cells): >3333

COC(=O)c1c(C)ncn1CC(c1cn(C)c2ccccc12)c1cn(C)c2ccccc12 [2e]
IC50 [1, 4]: 4.9 µM
CC50 at 72 h (Cytotoxicity assay [2]): 55.4 µM
THP-1 selectivity index (CC50/IC50) (THP-1 cells): 11.3
CC50 at 72 h (Cytotoxicity assay [3]): 24.3 µM
DH82 selectivity index (CC50/IC50) (DH82 cells): 5.0

Cc1cn(CC(c2cn(C)c3ccccc23)c2cn(C)c3ccccc23)nn1 [3b]
IC50 [1, 4]: < 8 µM
IC50 ([1]; read-out: L. infantum MHOM/TN/80/IPT1 IC50 (95% CI), promastigotes, MTS): 8.1 µM
CC50 at 72 h (Cytotoxicity assay [2]): > 200 µM
inhibition at 200 µM (THP-1 cells; Homo sapiens, THP-1, 72 h, read-out: Percentage of inhibition at 200 μM, THP-1): 33%
THP-1 selectivity index (CC50/IC50) (THP-1 cells): >25
CC50 at 72 h (Cytotoxicity assay [3]): 31.9 µM
DH82 selectivity index (CC50/IC50) (DH82 cells): 3.9

CCOC(=O)c1cn(CC(c2cn(C)c3ccc(C)cc23)c2cn(C)c3ccc(C)cc23)c(C)c1C(=O)OC [1c]
IC50 [1, 4]: > 20 µM
inhibition at 20 µM ([1]; Leishmania infantum): 43%

Cc1cn(CC(c2c[nH]c3ccccc23)c2c[nH]c3ccccc23)nn1 [3a]
IC50 [1, 4]: > 20 µM
inhibition at 20 µM ([1]; Leishmania infantum): 22%

c1ccc2c(Cc3c[nH]c4ccccc34)c[nH]c2c1 [DIM, 3,3′-diindolylmethane, reference compound]
IC50 [1, 4]: > 20 µM
inhibition at 20 µM ([1]; Leishmania infantum): 10%

CCc1ncn(CC(c2c[nH]c3ccc(C)cc23)c2c[nH]c3ccc(C)cc23)c1C(=O)OC [2c]
IC50 [1, 4]: 10 µM
CC50 at 72 h (Cytotoxicity assay [2]): 38.6 µM
THP-1 selectivity index (CC50/IC50) (THP-1 cells): 3.8
CC50 at 72 h (Cytotoxicity assay [3]): 23.5 µM
DH82 selectivity index (CC50/IC50) (DH82 cells): 2.3

CCCCCCCCCCCCCCCCOP(=O)([O-])OCC[N+](C)(C)C [Milt, miltefosine, reference compound]
IC50 [1, 4]: 2.9 µM
CC50 at 72 h (Cytotoxicity assay [2]): 27.8 µM
THP-1 selectivity index (CC50/IC50) (THP-1 cells): 9.8
CC50 at 72 h (Cytotoxicity assay [3]): 95.9 µM
DH82 selectivity index (CC50/IC50) (DH82 cells): 33.6

COC(=O)c1c(C)ncn1CC(c1c[nH]c2ccc(C)cc12)c1c[nH]c2ccc(C)cc12 [2b]
IC50 [1, 4]: 7.7 µM
CC50 at 72 h (Cytotoxicity assay [2]): 26.9 µM
THP-1 selectivity index (CC50/IC50) (THP-1 cells): 3.5
CC50 at 72 h (Cytotoxicity assay [3]): 24.8 µM
DH82 selectivity index (CC50/IC50) (DH82 cells): 3.2

COC(=O)c1c(C)ncn1CC(c1c[nH]c2ccccc12)c1c[nH]c2ccccc12 [2a]
IC50 [1, 4]: 10 µM
CC50 at 72 h (Cytotoxicity assay [2]): 37.9 µM
THP-1 selectivity index (CC50/IC50) (THP-1 cells): 3.8
CC50 at 72 h (Cytotoxicity assay [3]): 35.3 µM
DH82 selectivity index (CC50/IC50) (DH82 cells): 3.5

CCOC(=O)c1c(C)ncn1CC(c1cn(C)c2ccc([N+](=O)[O-])cc12)c1cn(C)c2ccc([N+](=O)[O-])cc12 [2f]
IC50 [1, 4]: 4.9 µM
CC50 at 72 h (Cytotoxicity assay [2]): 35.1 µM
THP-1 selectivity index (CC50/IC50) (THP-1 cells): 7.2
CC50 at 72 h (Cytotoxicity assay [3]): > 200 µM
DH82 selectivity index (CC50/IC50) (DH82 cells): >41

COC(=O)c1c(C)ncn1CC(c1c[nH]c2cc(Br)ccc12)c1c[nH]c2cc(Br)ccc12 [2d]
IC50 [1, 4]: 8.5 µM
CC50 at 72 h (Cytotoxicity assay [2]): 15.4 µM
THP-1 selectivity index (CC50/IC50) (THP-1 cells): 1.8
CC50 at 72 h (Cytotoxicity assay [3]): 18.9 µM
DH82 selectivity index (CC50/IC50) (DH82 cells): 2.2
